From PMC11913021 (Journal of Medicinal Chemistry, 2024)
Read-outs that look alike come from different tables or passages of the source.

Key:
Type in all cases: cell-based
HCT116 cells = assay: WST-1 cell viability assay, HCT116; details: read-out: IC50 of viability; HCT116, WST-1, 48 h
Procedure, shortened: (§1)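 Cells grown in DMEM or RPMI 1640 with 10% FBS and 1% penicillin/streptomycin at 37 °C, 5% CO2. Seeded at 5 × 10^3 cells/well and held 24 h at 37 °C, then exposed to test compound for 48 h. WST-1 absorbance was read at 450 nm, in triplicate. IC50 was taken as the concentration giving 50% growth inhibition versus control.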

A549 cells = assay: WST-1 cell viability assay, A549; details: read-out: IC50 of viability
Procedure, shortened: as §1

PLD = PLD activity inhibition in A549 cells; details: read-out: IC50 for PLD inhibition

| Compound | IC50 (HCT116 cells) [µM] | IC50 (A549 cells; A549, WST-1, 48 h) [µM] | IC50 (PLD) [µM] | IC50 (A549 cells; Homo sapiens, A549, 48 h) [µM] |
| --- | --- | --- | --- | --- |
| 3,5-Bis(trifluoromethyl)phenyl 5-Fluoro-1H-indole-2-carboxylate [3ac] | > 50 | 50 | 3.1 | – |
| C[C@@H](CN1CCC(n2c(=O)[nH]c3cc(Cl)ccc32)CC1)NC(=O)c1ccc2ccccc2c1 [VU0155069, reference compound] | – | – | – | 18.5 |
| N-(3,4-Dihydroxyphenyl)-5-fluoro-1H-indole-2-carboxamide [4c] | > 50 | > 200 | 4.31 | – |
